The subject of assay [1] is MDA-MB-231. Kind of assay: Cytotoxicity against human MDA-MB-231 cells assessed as reduction in cell viability incubated for 72 hrs by MTT assay. Type of assay: functional, cell-based. The settings on record: MDA-MB-231, 72 h. Summed up: (§1)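 MTT viability assay. Cells kept in DMEM with 10% FBS at 37 °C and 5% CO2. Seeded at 5×10^3 cells per well and exposed to a range of compound concentrations from 20 mM DMSO stocks. IC50 is the mean of triplicate measurements.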
On the technique in general: Tetrazolium dyes change colour on reduction, which living cells bring about.

Another assay concerns SH-SY5Y. Kind of assay: Cytotoxicity against human SH-SY5Y cells assessed as reduction in cell viability incubated for 72 hrs by MTT assay. Type of assay: functional, cell-based. Summed up: as §1
Assay [2] deals with MDA-MB-231. Description: Cytotoxicity against human MDA-MB-231 cells assessed as cell blebbing at >1 uM incubated for 48 hrs. Type of assay: functional, cell-based. To be noted: dose microM >1, time 48.0 hrs.
Assay [3] addresses T1, Aurora kinase A (Homo sapiens) (UniProt O14965).
T1 sequence (whole entry): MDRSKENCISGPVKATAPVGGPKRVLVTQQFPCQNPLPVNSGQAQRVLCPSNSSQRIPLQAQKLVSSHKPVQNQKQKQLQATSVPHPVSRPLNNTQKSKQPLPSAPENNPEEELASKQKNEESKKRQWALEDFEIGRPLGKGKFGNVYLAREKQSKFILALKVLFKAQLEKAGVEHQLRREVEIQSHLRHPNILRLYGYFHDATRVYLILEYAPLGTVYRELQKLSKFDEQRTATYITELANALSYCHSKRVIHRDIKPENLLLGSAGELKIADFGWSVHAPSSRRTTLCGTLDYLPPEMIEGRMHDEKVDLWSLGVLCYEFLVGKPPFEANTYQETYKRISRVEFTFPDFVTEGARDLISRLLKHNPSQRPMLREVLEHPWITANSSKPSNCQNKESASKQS
Description: Inhibition of Aurora A in human MDA-MB-231 cells assessed as reduction in Histone H3 phosphorylation incubated for 24 hrs by Western blot analysis. It counts as cell-based. The settings on record: dose 1-4 µM. The essentials:
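MDA-MB-231 cells exposed to DMSO or drug at set concentrations for 24 h. Western blot for phospho-Aurora A at Thr288 or phospho-histone H3 at Ser10, with total Aurora A, histone H3 and GAPDH antibodies also used. Bands quantified by densitometry.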
(In western blotting, separated proteins are transferred to a membrane and probed.)

Assay [4] has as its system MDA-MB-231. Description: Induction of cell cycle arrest in human MDA-MB-231 cells assessed as G0/G1 phase accumulation at 2 uM incubated for 24 hrs by PI staining based flow cytometry analysis (reference value: 42.84 %). It counts as functional. (In flow cytometry, cells or beads pass a laser one at a time.)
Assay [5] relates to MDA-MB-231. Kind of assay: Induction of cell cycle arrest in human MDA-MB-231 cells assessed as S phase accumulation at 2 uM incubated for 24 hrs by PI staining based flow cytometry analysis (reference value: 38.65 %). Type of assay: functional.
The test system of assay [6] is MDA-MB-231. Kind of assay: Induction of apoptosis in human MDA-MB-231 cells assessed as viable cells at 4 uM incubated for 48 hrs by annexin V-FITC and PI staining based flow cytometry analysis (reference value: 90.49 %). It counts as functional. The settings on record: read-out: Activity.
In assay [7] the test system is MDA-MB-231. Kind of assay: Induction of apoptosis in human MDA-MB-231 cells assessed as necrotic cells at 4 uM incubated for 48 hrs by annexin V-FITC and PI staining based flow cytometry analysis (reference value: 3.08 %). It counts as functional.
The subject of assay [8] is MDA-MB-231. Kind of assay: Induction of apoptosis in human MDA-MB-231 cells assessed as increase in PARP cleavage at 1 to 4 uM incubated for 48 hrs by Western blot analysis. Type of assay: functional, cell-based. The settings on record: dose 1-4 µM. Summed up: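 MDA-MB-231 cells treated for 48 h at set concentrations. Cleaved PARP, cleaved caspase-3 and cleaved caspase-9 detected by Western blot and quantified by densitometry. Mean ± SEM, n = 3.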

Assay [9] has as its system MDA-MB-231 (Homo sapiens). Kind of assay: Anticlonogenic activity against human MDA-MB-231 cells assessed as inhibition of colony formation at 0.5 to 2 uM incubated for 72 hrs followed by replacement of medium and measured after 10 days by crystal violet staining based visual analysis. The settings on record: dose 0.5-2 µM.

Activity calls are given as the source filed them. The calls are words filed in the database; no cut-off is given here.

By IC50 is commonly meant the midpoint of a concentration-inhibition curve. As for `CCC(=O)Nc1nc2ccc(-c3ccc4ncn(CCN5CCOCC5)c(=O)c4c3)cc2[nH]1`, the IC50 in the assay with MDA-MB-231 [1] came out at 380 nM; in the assay on SH-SY5Y it was 770 nM. Moreover, the result (with MDA-MB-231 [2]; in the assay on MDA-MB-231 [8]; in [9]) was Active. The inhibition entry in [3] was “Dose-dependent effect”. Moreover, the values for the Activity with MDA-MB-231 [4], in the assay with MDA-MB-231 [5] and in the assay on MDA-MB-231 [7] were 28.68%, 25.43% and 15.91%, respectively. For the same compound, the viability at 4 µM with MDA-MB-231 [6] came out at 53.4%.

(Values after ChEMBL document CHEMBL4765263, “Design, synthesis, biological evaluation of 6-(2-amino-1H-benzo[d]imidazole-6-yl)quinazolin-4(3H)-one derivatives as novel anticancer agents with Aurora kinase inhibition” (Eur J Med Chem, 2020).)
